We go through 23 molecules from ChEMBL document CHEMBL1800025 (J Med Chem, 2011).

The target of assay [1] is Dual specificity tyrosine-phosphorylation-regulated kinase 1A (Rattus norvegicus, UniProt Q63470). Kind of assay: Inhibition of rat recombinant GST-tagged DYRK1A using KKISGRLSPIMTEQ as substrate and [gamma32]-ATP after 30 mins by scintillation counting. A digest of the protocol:
(§1)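 GST fusion kinases expressed in E. coli and purified on glutathione-agarose; DYRK1A is rat, DYRK2 is human. Assay buffer A (25 mM Tris-HCl pH 7.5, 10 mM MgCl2, 1 mM EGTA, 1 mM DTT, 50 μg/mL heparin) plus 0.15 mg/mL BSA. Product captured on P81 paper, washed in 1% phosphoric acid, scintillation counted. Activity expressed as percent of uninhibited control.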

The target of assay [2] is T1, Dual specificity tyrosine-phosphorylation-regulated kinase 2 (Homo sapiens, UniProt Q92630).
T1 sequence (Q92630 whole entry): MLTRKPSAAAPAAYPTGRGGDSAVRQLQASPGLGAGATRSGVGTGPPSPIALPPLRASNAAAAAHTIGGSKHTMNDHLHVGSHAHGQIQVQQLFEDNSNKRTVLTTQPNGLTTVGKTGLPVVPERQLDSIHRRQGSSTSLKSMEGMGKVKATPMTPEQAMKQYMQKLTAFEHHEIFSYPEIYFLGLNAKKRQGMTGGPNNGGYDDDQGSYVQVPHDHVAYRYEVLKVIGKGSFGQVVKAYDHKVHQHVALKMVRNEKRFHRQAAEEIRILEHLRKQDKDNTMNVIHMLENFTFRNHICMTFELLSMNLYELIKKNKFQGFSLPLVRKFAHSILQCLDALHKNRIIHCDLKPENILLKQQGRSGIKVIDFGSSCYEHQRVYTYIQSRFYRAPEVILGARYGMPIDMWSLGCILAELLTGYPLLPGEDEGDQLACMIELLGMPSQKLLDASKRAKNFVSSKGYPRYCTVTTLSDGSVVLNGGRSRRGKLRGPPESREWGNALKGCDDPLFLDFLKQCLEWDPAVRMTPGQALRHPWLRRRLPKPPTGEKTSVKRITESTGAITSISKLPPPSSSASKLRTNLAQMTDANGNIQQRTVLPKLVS
As to the kind of experiment: Inhibition of human recombinant GST-tagged DYRK2 using KKISGRLSPIMTEQ as substrate and [gamma32]-ATP after 30 mins by scintillation counting. The procedure, abridged:
as §1

For assay [3], the target named is Dual specificity protein kinase CLK1 (Mus musculus, UniProt P22518). Kind of assay: Inhibition of mouse recombinant GST-tagged CLK1 using GRSRSRSRSRSR as substrate. A digest of the protocol: (§2)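 Mouse GST-fusion CLK1 or CLK3 expressed in E. coli. Assay buffer A (Tris-HCl pH 7.5, MgCl2, EGTA, DTT, heparin) plus 0.15 mg/mL BSA. RS peptide 1 μg/assay, 15 μM ATP final, 30 C. Blank subtracted; activity expressed as percent of activity without inhibitor. DMSO controls. Concentration range up to 10 μM.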
Chain of Dual specificity protein kinase CLK1 (P22518 whole entry, the tested form may be a part): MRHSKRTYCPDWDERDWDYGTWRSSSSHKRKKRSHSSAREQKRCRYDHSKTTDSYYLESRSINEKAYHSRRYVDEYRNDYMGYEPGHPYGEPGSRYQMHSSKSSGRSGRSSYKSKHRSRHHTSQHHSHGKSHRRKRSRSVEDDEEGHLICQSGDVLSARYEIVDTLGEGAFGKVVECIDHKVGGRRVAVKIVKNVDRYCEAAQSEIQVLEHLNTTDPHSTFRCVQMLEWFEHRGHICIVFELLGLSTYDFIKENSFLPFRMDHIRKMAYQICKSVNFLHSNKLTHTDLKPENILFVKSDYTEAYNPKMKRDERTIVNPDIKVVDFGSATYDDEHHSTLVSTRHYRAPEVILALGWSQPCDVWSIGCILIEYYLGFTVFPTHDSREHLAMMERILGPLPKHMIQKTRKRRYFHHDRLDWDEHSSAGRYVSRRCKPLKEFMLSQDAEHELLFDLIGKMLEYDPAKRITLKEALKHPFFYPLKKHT

Assay [4] concerns the target Dual specificity protein kinase CLK3 (Mus musculus, UniProt O35492). As to the kind of experiment: Inhibition of mouse recombinant GST-tagged CLK3 using GRSRSRSRSRSR as substrate. A digest of the protocol: as §2
In assay [5] the target is Serine/threonine-protein kinase pim-1 (Homo sapiens, UniProt P11309). Kind of assay: Inhibition of human recombinant Pim1. The procedure, abridged:
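Kinase assayed in buffer C (25 mM Mops pH 7.2, 60 mM beta-glycerophosphate, 30 mM p-nitrophenylphosphate, 15 mM MgCl2, 5 mM EGTA, 1 mM DTT, 0.1 mM vanadate) with 1 mg/mL histone H1. DMSO controls.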

The species named for another assay is Sus scrofa. Kind of assay: Inhibition of pig brain CK1 delta/epsilon using RRKHAAIGpSAYSITA as substrate at 10 uM. The procedure, abridged:
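Native CK1δ/ε from porcine brain, assayed in 3-fold diluted buffer C with 25 μM CKS peptide substrate. 15 μM ATP final, 30 C. Activity is percent of uninhibited control after blank subtraction, with DMSO controls. Inhibitor tested over a range of concentrations up to 10 μM.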

Assay [6] concerns the target Glycogen synthase kinase-3 alpha/beta (Sus scrofa). Kind of assay: Inhibition of pig brain GSK-3alpha/beta.
For assay [7], the system named is Cyclin-dependent kinase 5/p25 (Homo sapiens). Kind of assay: Inhibition of human recombinant CDK5/p25 at 10 uM.

Active and inactive are the calls of the source. The calls are words filed in the database; no cut-off is given here. Where only a bound is given, the exact number is not on record here.

Chain of Dual specificity protein kinase CLK3 (O35492 whole entry): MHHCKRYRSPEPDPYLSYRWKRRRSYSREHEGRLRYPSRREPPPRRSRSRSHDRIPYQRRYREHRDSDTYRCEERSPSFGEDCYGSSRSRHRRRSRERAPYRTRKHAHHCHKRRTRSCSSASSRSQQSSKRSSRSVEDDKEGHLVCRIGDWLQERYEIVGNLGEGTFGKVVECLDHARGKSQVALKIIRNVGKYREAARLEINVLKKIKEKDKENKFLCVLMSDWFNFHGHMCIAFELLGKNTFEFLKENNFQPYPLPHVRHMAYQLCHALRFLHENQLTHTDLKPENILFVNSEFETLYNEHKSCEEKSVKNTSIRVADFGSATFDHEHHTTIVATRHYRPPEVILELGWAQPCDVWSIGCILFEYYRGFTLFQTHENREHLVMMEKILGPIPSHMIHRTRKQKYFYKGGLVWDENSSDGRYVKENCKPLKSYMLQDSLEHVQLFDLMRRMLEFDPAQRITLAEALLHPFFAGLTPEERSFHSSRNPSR
Chain of Serine/threonine-protein kinase pim-1 (P11309 whole entry): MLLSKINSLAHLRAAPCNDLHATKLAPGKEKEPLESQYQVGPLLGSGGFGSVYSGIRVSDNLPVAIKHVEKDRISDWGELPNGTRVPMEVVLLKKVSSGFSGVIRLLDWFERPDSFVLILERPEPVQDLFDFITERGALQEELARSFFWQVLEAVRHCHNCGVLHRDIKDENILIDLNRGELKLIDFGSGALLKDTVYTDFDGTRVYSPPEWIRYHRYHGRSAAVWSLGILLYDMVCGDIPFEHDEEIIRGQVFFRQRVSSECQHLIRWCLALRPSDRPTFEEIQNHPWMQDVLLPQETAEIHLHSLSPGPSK

The term IC50 denotes the concentration that gives 50% inhibition. On to `CN1C(=O)/C(=C/c2ccc3c(c2)OCO3)N=C1Nc1ccc2c(c1)OCO2`, for which the IC50 in assay [1] was 400 nM; in assay [2], 100 nM; in assay [3] it was 160 nM; in assay [4] it was greater than 10000 nM; in assay [5], greater than 10000 nM; in assay [6], 5800 nM. Further, the inhibition result (in the assay listed under Sus scrofa; in assay [7]) was “inactive” throughout.

For the molecule `CCNC1=N/C(=C\c2ccc3c(c2)OCO3)C(=O)N1C`, the IC50 in assay [1] is 580 nM; in assay [2] it was 640 nM; in assay [3] it was 170 nM; in assay [4], 2100 nM; in assay [5] it was 7200 nM; in assay [6], 16000 nM. Also, the inhibition result (in the assay listed under Sus scrofa; in assay [7]) was “inactive” in each case.

In the case of `COc1ccc(NC2=N/C(=C\c3ccc4c(c3)OCO4)C(=O)N2)cc1`, the IC50 in assay [1] was 110 nM; in assay [2], 80 nM; in assay [3], 830 nM; in assay [4], 10000 nM; in assay [5] it was greater than 10000 nM. Further, the inhibition result in the assay listed under Sus scrofa is “inactive”.

As to `O=C1NC(Nc2ccc(O)cc2)=N/C1=C\c1ccc2c(c1)OCO2`, the IC50 in assay [1] is 96 nM; in assay [2], 60 nM; in assay [3], 60 nM; in assay [4], 520 nM; in assay [5] it was 1200 nM. Besides, in the assay filed under Sus scrofa, the inhibition result was “inactive”.

Turning to `CN1C(=O)/C(=C/c2ccc3c(c2)OCO3)N=C1NCCCO`, the IC50 in assay [1] amounted to 280 nM; in assay [2] it was 470 nM; in assay [3], 233 nM; in assay [4] it was 3900 nM; in assay [5] it was 6500 nM. Further, the inhibition result in the assay filed under Sus scrofa was “inactive”.

Regarding `CN1C(=O)/C(=C/c2ccc3c(c2)OCO3)N=C1NCCN`, the IC50 was determined as 910 nM in assay [1]; 710 nM in assay [2]; 190 nM in assay [3]; 5000 nM in assay [4]; 3100 nM in assay [5]; 910 nM in assay [6]. Moreover, the inhibition result (in the assay filed under Sus scrofa; in assay [7]) was “inactive” in each case.

Take `CN1C(=O)/C(=C/c2ccc3c(c2)OCO3)N=C1NCCO`: the IC50 in assay [1] was 7000 nM; in assay [2], 10000 nM; in assay [3], 120 nM; in assay [4] it was greater than 10000 nM; in assay [5], greater than 10000 nM; in assay [6], 1300 nM. Besides, the inhibition result (in the assay listed under Sus scrofa; in assay [7]) was “inactive” each time.

For `Cc1ccc(NC2=N/C(=C\c3ccc4c(c3)OCO4)C(=O)N2)cc1`, the IC50 was 170 nM in assay [1]; 61 nM in assay [2]; 320 nM in assay [3]; greater than 10000 nM in assay [4]; 9000 nM in assay [5]. Also, the inhibition entry in the assay listed under Sus scrofa is “inactive”.

Take `CNC1=N/C(=C\c2ccc3c(c2)OCO3)C(=O)N1C`: the concentration for half-maximal inhibition (IC50) in assay [1] is 2100 nM; in assay [2] it was 2200 nM; in assay [3] it was 770 nM; in assay [4], 3200 nM; in assay [5], 3500 nM. Moreover, in the assay filed under Sus scrofa, the inhibition entry was “inactive”.

Take `CCCNC1=N/C(=C\c2ccc3c(c2)OCO3)C(=O)N1C`: the IC50 is 540 nM in assay [1]; 550 nM in assay [2]; 310 nM in assay [3]; 1200 nM in assay [4]; 4500 nM in assay [5]. Also, the inhibition result in the assay filed under Sus scrofa is “inactive”.

With `O=C1NC(NCC2CC2)=N/C1=C\c1ccc2c(c1)OCO2`, the concentration for half-maximal inhibition (IC50) in assay [1] came to 100 nM; in assay [2] it was 47 nM; in assay [3], 83 nM; in assay [4], 610 nM; in assay [5] it was 1500 nM; in assay [6] it was 4700 nM. Further, the inhibition result (in the assay listed under Sus scrofa; in assay [7]) was “inactive” throughout.

As to `CN1C(=O)/C(=C/c2ccc3c(c2)OCO3)N=C1Nc1ccccc1`, the IC50 in assay [1] was 310 nM; in assay [2] it was 460 nM; in assay [3], 84 nM; in assay [4], 4600 nM; in assay [5], 2600 nM. For the same molecule, the inhibition entry in the assay listed under Sus scrofa is “inactive”.

In the case of `CN1C(=O)/C(=C/c2ccc3c(c2)OCO3)N=C1NCc1ccc2c(c1)OCO2`, the IC50 was 3200 nM in assay [1]; 3300 nM in assay [2]; 230 nM in assay [3]; greater than 10000 nM in assay [4]; 590 nM in assay [5]. In addition, the inhibition result in the assay listed under Sus scrofa is “inactive”.

Consider `COCCNC1=N/C(=C\c2ccc3c(c2)OCO3)C(=O)N1C`, for which the IC50 in assay [1] is 570 nM; in assay [2], 770 nM; in assay [3] it was 73 nM; in assay [4], 3100 nM; in assay [5], greater than 10000 nM. The inhibition entry in the assay listed under Sus scrofa is “inactive”.

With `CC(C)CNC1=N/C(=C\c2ccc3c(c2)OCO3)C(=O)N1C`, the IC50 was determined as 170 nM in assay [1]; 210 nM in assay [2]; 120 nM in assay [3]; 900 nM in assay [4]; 2000 nM in assay [5]; 3100 nM in assay [6]. Also, the inhibition entry (in the assay filed under Sus scrofa; in assay [7]) was “inactive” in each case.

Turning to `O=C1NC(Nc2ccc3c(c2)OCCO3)=N/C1=C\c1ccc2c(c1)OCO2`, the IC50 in assay [1] is 170 nM; in assay [2] it was 110 nM; in assay [3], 320 nM; in assay [4], greater than 10000 nM; in assay [5], greater than 10000 nM; in assay [6] it was greater than 10000 nM. Besides, the inhibition result (in the assay listed under Sus scrofa; in assay [7]) was “inactive” each time.

As for `CC(C)NC1=N/C(=C\c2ccc3c(c2)OCO3)C(=O)N1C`, the 50% inhibitory concentration (IC50) is 390 nM in assay [1]; 530 nM in assay [2]; 260 nM in assay [3]; 2000 nM in assay [4]; 4000 nM in assay [5]. Also, the inhibition result in the assay listed under Sus scrofa is “inactive”.

For `CCCCNC1=N/C(=C\c2ccc3c(c2)OCO3)C(=O)N1C`, the IC50 in assay [1] was 500 nM; in assay [2] it was 610 nM; in assay [3], 130 nM; in assay [4], 1100 nM; in assay [5] it was 4600 nM. The inhibition entry in the assay filed under Sus scrofa is “inactive”.

On to `O=C1NC(Nc2ccc3c(c2)OCO3)=N/C1=C\c1ccc2c(c1)OCO2`, for which the IC50 in assay [1] worked out at 66 nM; in assay [2], 40 nM; in assay [3] it was 170 nM; in assay [4] it was 360 nM; in assay [5] it was 5000 nM. Besides, in the assay filed under Sus scrofa, the inhibition entry is “inactive”.

Regarding `CC(=O)NC1=N/C(=C\c2ccc3c(c2)OCO3)C(=O)N1C`, the IC50 in assay [1] is 3100 nM; in assay [2], 5100 nM; in assay [3], 2400 nM; in assay [4], greater than 10000 nM; in assay [5] it was greater than 10000 nM. For the same molecule, the inhibition entry in the assay filed under Sus scrofa is “inactive”.

For the molecule `CN1C(=O)/C(=C/c2ccc3c(c2)OCO3)N=C1NC1CCCC1`, the IC50 in assay [1] was 3700 nM; in assay [2], 6000 nM; in assay [3] it was 140 nM; in assay [4], greater than 10000 nM; in assay [5] it was 300 nM. The inhibition entry in the assay filed under Sus scrofa was “inactive”.

Regarding `CN1C(=O)/C(=C/c2ccc3c(c2)OCO3)N=C1NCCCCCO`, the IC50 is 2100 nM in assay [1]; 2000 nM in assay [2]; 140 nM in assay [3]; 7000 nM in assay [4]; 6100 nM in assay [5]. For the same molecule, the inhibition entry in the assay listed under Sus scrofa was “inactive”.

In the case of `CN1C(=O)/C(=C/c2ccc3c(c2)OCO3)N=C1Nc1ccc(O)cc1`, the IC50 in assay [1] was 440 nM; in assay [2] it was 1100 nM; in assay [3] it was 1000 nM; in assay [4], 3900 nM; in assay [5] it was 4000 nM. Besides, the inhibition entry in the assay listed under Sus scrofa is “inactive”.
